Common to all, as to format: functional
For experiment [1], the system named is Candida albicans. Put plainly: […] Evaluation of minimum inhibitory concentration against Candida albicans 406. Put shortly:
(§1)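 Stocks are 800 μg/mL in 50% ethanol. Each plate gets 10 μL of inoculum at 10^5 cfu/mL. Incubation at 25 °C, 48 h for yeasts and 120 h for dermatophytes and molds. Organisms are ATCC strains or clinical isolates.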

In experiment [2] the test system is Candida albicans. Put plainly: […] Evaluation of minimum inhibitory concentration against Candida albicans 60. In a few lines:
as §1

Experiment [3] relates to Candida albicans. Put plainly: Evaluation of In vitro antifungal activity against Candida albicans 2.01 by broth macro dilution method. Put shortly:
(§2)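 Yeast MIC and MFC by broth macrodilution per NCCLS M27-P in RPMI-1640 buffered with 0.165 M MOPS. Fluconazole in sterile water, other drugs in DMSO. C. parapsilosis ATCC 22019 is the reference strain in each run. MIC is the lowest concentration with turbidity ≤ the 80% inhibition standard. For MFC, 0.04 mL from clear tubes is plated on Sabouraud agar; MFC is the lowest concentration giving ≤1 colony.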

Experiment [4] relates to Candida tropicalis. Put plainly: In vitro evaluation of minimum inhibitory concentration against Candida tropicalis 2.11. Particulars: Candida tropicalis; read-out: MIC. Put shortly: as §1
A further experiment has as its system Cryptococcus neoformans. Put plainly: Evaluation of In vitro antifungal activity against Cryptococcus neoformans 74 by broth macro dilution method. In a few lines: as §2
Experiment [5] deals with Mus sp. Put plainly: In vivo evaluation of % survival rate after peroral administration on 3rd day at dose 2.5 mg/kg. As to conditions: Mus sp., po.
Experiment [6] has as its system Mus musculus. Put plainly: In vivo evaluation of % survival rate after peroral administration on 3rd day at dose 20 mg/kg. As to conditions: route oral.
Experiment [7] relates to Mus musculus. Put plainly: In vivo evaluation of % survival rate after peroral administration on 3rd day at dose 5 mg/kg. As to conditions: route oral.
The subject of experiment [8] is Mus musculus. Put plainly: In vivo evaluation of % survival rate after peroral administration on 5th day at dose 10 mg/kg. As to conditions: route oral.
In experiment [9] the test system is Mus sp. Put plainly: In vivo evaluation of % survival rate after peroral administration on 5th day at dose 2.5 mg/kg. Particulars: Mus sp., po.
Experiment [10] relates to Mus musculus. Put plainly: In vivo evaluation of % survival rate after peroral administration on 5th day at dose 20 mg/kg. Particulars: route oral.
The test system of experiment [11] is Mus musculus. Put plainly: In vivo evaluation of % survival rate after peroral administration on 5th day at dose 5 mg/kg. Particulars: route oral.
The subject of experiment [12] is Mus musculus. Put plainly: In vivo evaluation of % survival rate after peroral administration on 7th day at dose 10 mg/kg. Particulars: route oral.
The test system of experiment [13] is Mus sp. Put plainly: In vivo evaluation of % survival rate after peroral administration on 7th day at dose 2.5 mg/kg. As to conditions: Mus sp., po.
The subject of experiment [14] is Mus musculus. Put plainly: In vivo evaluation of % survival rate after peroral administration on 7th day at dose 20 mg/kg. Particulars: route oral.
Experiment [15] has as its system Mus musculus. Put plainly: In vivo evaluation of % survival rate after peroral administration on 9th day at dose 10 mg/kg. As to conditions: route oral.
Experiment [16] has as its system Mus sp. Put plainly: In vivo evaluation of % survival rate after peroral administration on 9th day at dose 2.5 mg/kg. As to conditions: Mus sp., po.
In experiment [17] the test system is Mus musculus. Put plainly: In vivo evaluation of % survival rate after peroral administration on 9th day at dose 20 mg/kg. Particulars: route oral.
Experiment [18] deals with Mus musculus. Put plainly: In vivo evaluation of % survival rate after peroral administration on 9th day at dose 5 mg/kg. As to conditions: route oral.
Experiment [19] relates to Rattus norvegicus. Put plainly: In vivo evaluation of antifungal activity against vaginal candidosis in rat at dose 0.5 mg/kg on 10th day. In a few lines: (§3)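 Female Wistar rats, 10 per group, received estradiol 25 mg/kg sc on day -5. On day 0 they were infected intravaginally with C. albicans by sterile swab. Infection was confirmed on day 3 by culturing the swab in TSB and then on Sabouraud agar. Oral dosing was once daily on days 3, 4 and 5; controls got vehicle only. Vaginal swabs taken on days 10 and 15 were cultured and read the next day.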

Experiment [20] concerns Rattus norvegicus. Put plainly: In vivo evaluation of antifungal activity against vaginal candidosis in rat at dose 0.5 mg/kg on 15th day. Put shortly: as §3
For experiment [21], the system named is Rattus norvegicus. Put plainly: In vivo evaluation of antifungal activity in against vaginal candidosis in rat at dose 0.25 mg/kg on 10th day. In a few lines:
(§4)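 Groups of 10 female Wistar rats given estradiol 25 mg/kg sc on day -5, infected intravaginally with C. albicans by sterile swab on day 0; infection confirmed on day 3 by swab culture (TSB, then Sabouraud agar). Oral dosing once daily on days 3, 4, 5; vehicle controls. Vaginal swabs cultured on days 10 and 15; read-out % cured (culture-negative).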

In experiment [22] the test system is Nakaseomyces glabratus. Put plainly: In vitro evaluation of minimum inhibitory concentration against Torulopsis glabrata 78. As to conditions: Nakaseomyces glabratus; read-out: MIC. In a few lines:
as §1

Experiment [23] deals with Rhodotorula mucilaginosa. Put plainly: In vitro evaluation of minimum inhibitory concentration against Rhodotorula rubra 16. Particulars: Rhodotorula mucilaginosa; read-out: MIC. Put shortly:
as §1

In experiment [24] the test system is Kluyveromyces marxianus. Put plainly: In vitro evaluation of minimum inhibitory concentration against Candida pseudotropicalis 13. As to conditions: Kluyveromyces marxianus; read-out: MIC. Put shortly: as §1
In experiment [25] the test system is Mus musculus. Put plainly: In vivo evaluation of % survival rate after peroral administration on 3rd day at dose 10 mg/kg. As to conditions: route oral.
The subject of experiment [26] is Mus musculus. Put plainly: In vivo evaluation of % survival rate after peroral administration on 7th day at dose 5 mg/kg. Particulars: route oral.
Experiment [27] has as its system Candida albicans. Put plainly: In vivo evaluation of minimum inhibitory concentration against Candida albicans 406. Put shortly: (§5)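 Broth macrodilution MIC following NCCLS M27-P, in RPMI-1640 buffered with 0.165 M MOPS. Fluconazole was dissolved in water and other drugs in DMSO. C. parapsilosis ATCC 22019 served as the reference strain in every run. MIC was the lowest concentration giving turbidity at or below the 80% inhibition standard.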

Experiment [28] has as its system Candida albicans. Put plainly: In vivo evaluation of minimum inhibitory concentration against Candida albicans 60. In a few lines: as §5
The test system of experiment [29] is Candida tropicalis. Put plainly: In vivo Evaluation of minimum inhibitory concentration against Candida tropicalis 2.11. Put shortly: as §1
For experiment [30], the system named is Kluyveromyces marxianus. Put plainly: In vivo Evaluation of minimum inhibitory concentration against Candida pseudotropicalis 13. Particulars: Kluyveromyces marxianus; read-out: MIC. In a few lines:
as §1

Experiment [31] concerns Rattus norvegicus. Put plainly: In vivo evaluation of antifungal activity against vaginal candidosis in rat at dose 0.1 mg/kg on 10th day. In a few lines:
(§6)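 Groups of 10 female Wistar rats given estradiol 25 mg/kg sc on day -5, then vaginally inoculated with C. albicans on day 0. Infection is confirmed by culture of day-3 swabs. Compound is dosed orally once daily on days 3–5; controls get vehicle. Cure is scored by culture of vaginal swabs taken on days 10 and 15.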

Experiment [32] has as its system Rattus norvegicus. Put plainly: In vivo evaluation of antifungal activity against vaginal candidosis in rat at dose 0.1 mg/kg on 15th day. In a few lines:
as §6

Experiment [33] relates to Rattus norvegicus. Put plainly: In vivo evaluation of antifungal activity against vaginal candidosis in rat at dose 0.25 mg/kg on 10th day. In a few lines: as §4
In experiment [34] the test system is Rhodotorula mucilaginosa. Put plainly: In vivo Evaluation of minimum inhibitory concentration against Rhodotorula rubra 16. Particulars: in the assay text read “In vitro” for “In vivo”. Put shortly:
as §1

Experiment [35] has as its system Nakaseomyces glabratus. Put plainly: In vivo Evaluation of minimum inhibitory concentration against Torulopsis glabrata 78. Particulars: in the assay text read “In vitro” for “In vivo”. In a few lines:
as §1

Values after ≈ are worked out from the molar mass of the structure shown. Bounds are passed on as bounds.

The MIC is the lowest concentration found to suppress growth. In general, MFC refers to the smallest concentration meeting the test's criterion for killing the fungus. Higher therefore signals less potent killing.

Regarding `OC(Cn1cncn1)(Cn1cncn1)c1ccc(F)cc1F` [FLUCONAZOLE], the MIC is 2.5 µg/mL (≈ 8.16 µM) with Candida albicans [1]; 2.5 µg/mL (≈ 8.16 µM) against Candida albicans [2]; 1 µg/mL (≈ 3.27 µM) against Candida albicans [3]; 80 µg/mL (≈ 261 µM) in the experiment on Candida tropicalis [4]; 0.5 µg/mL (≈ 1.63 µM) against Cryptococcus neoformans; more than 80 µg/mL with Nakaseomyces glabratus [22]. Besides, the results for the MIC in the experiment on Rhodotorula mucilaginosa [23] and in the experiment with Kluyveromyces marxianus [24] were more than 80 µg/mL and 80 µg/mL (≈ 261 µM), respectively. Moreover, the MFC with Candida albicans [3] was more than 64 µg/mL; in the experiment on Cryptococcus neoformans, 1 µg/mL (≈ 3.27 µM). Also, the survival at 2.5 mg/kg amounted to 100% with Mus sp. [5], 100% in the experiment on Mus sp. [9], 95% in the experiment on Mus sp. [13] and 70% with Mus sp. [16]. The survival at 20 mg/kg in the experiment with Mus musculus [6] is 100%; in the experiment with Mus musculus [10], 100%; in the experiment with Mus musculus [14], 98%; in the experiment on Mus musculus [17], 75%. Besides, the survival at 5 mg/kg in the experiment on Mus musculus [7] stood at 100%; with Mus musculus [11] it was 100%; in the experiment with Mus musculus [18] it was 40%; in the experiment with Mus musculus [26], 90%. In addition, the survival at 10 mg/kg amounted to 100% with Mus musculus [8], 80% in the experiment on Mus musculus [12], 60% in the experiment on Mus musculus [15] and 100% in the experiment with Mus musculus [25]. Also, the Cure rate stood at 20% in the experiment on Rattus norvegicus [19], 20% in the experiment with Rattus norvegicus [20] and 10% in the experiment on Rattus norvegicus [21].
With `C[C@H]1N(C(=O)c2ccc(C(F)(F)F)cc2)C[C@H](O)O[C@@]1(Cn1cncn1)c1ccc(F)cc1F` (stereo in doubt; (-)-39a), the MIC in the experiment on Candida albicans [27] was found to be 1.25 µg/mL (≈ 2.59 µM); against Candida albicans [28], 2.5 µg/mL (≈ 5.18 µM); in the experiment on Candida albicans [3], 2 µg/mL (≈ 4.15 µM); in the experiment on Candida tropicalis [29] it was 40 µg/mL (≈ 82.9 µM); in the experiment on Kluyveromyces marxianus [30] it was 20 µg/mL (≈ 41.5 µM); in the experiment with Cryptococcus neoformans, 0.25 µg/mL (≈ 0.518 µM). In addition, the MIC against Rhodotorula mucilaginosa [34] and against Nakaseomyces glabratus [35] was more than 80 µg/mL in each case. Also, the figures for the MFC in the experiment on Candida albicans [3] and against Cryptococcus neoformans were more than 64 µg/mL and 2 µg/mL (≈ 4.15 µM), respectively. The results for the Cure rate in the experiment with Rattus norvegicus [31], in the experiment on Rattus norvegicus [32] and in the experiment on Rattus norvegicus [33] were 30%, 50% and 95%, respectively.
